Assay results from ChEMBL document CHEMBL2413060, “Synthesis, biological evaluation and molecular docking studies of some pyrimidine derivatives” (2013).

How the values were obtained:
Assay type in all cases: functional
Candida albicans = experiment: Antifungal activity against Candida albicans ATCC 2091 assessed as diameter of inhibition zone at 1 mg/ml after 48 hrs by cup diffusion method (reference value: 22 mm); conditions: ATCC 2091, 48 h, read-out: DIZ
Pseudomonas aeruginosa = experiment: Antibacterial activity against Pseudomonas aeruginosa ATCC 9027 assessed as diameter of inhibition zone at 1 mg/ml after 24 hrs by cup diffusion method (reference value: 16 mm); conditions: ATCC 9027, 24 h, read-out: DIZ
MDA-MB-468 [1] = experiment: Cytotoxicity against human MDA-MB-468 cells
In short: (§1)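 Five-dose in vitro screen on the full sixty human tumour cell line panel. Three response parameters derived per cell line: GI50, TGI and LC50, given in μM.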

T47D = experiment: Cytotoxicity against human T47D cells; in short: as §1
MDA-MB-435 = experiment: Cytotoxicity against human MDA-MB-435 cells; in short: as §1
BT-549 [2] = experiment: Cytotoxicity against human BT549 cells
NCI/ADR-RES = experiment: Cytotoxicity against human NCI/ADR-RES cells; in short: as §1
UO-31 [3] = experiment: Cytotoxicity against human UO31 cells
In short: (§2)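 Five-dose in vitro screen across the full sixty-cell human tumour line panel. Three response parameters were derived from the dose-response data: GI50, TGI and LC50, expressed in μM/l.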

TK-10 = experiment: Cytotoxicity against human TK10 cells; in short: as §2
CAKI-1 = experiment: Cytotoxicity against human Caki1 cells
ACHN [4] = experiment: Cytotoxicity against human ACHN cells
A498 [5] = experiment: Cytotoxicity against human A498 cells
OVCAR-5 = experiment: Cytotoxicity against human OVCAR5 cells; in short: as §1
UACC-62 = experiment: Cytotoxicity against human UACC62 cells; in short: as §2
SK-MEL-5 = experiment: Cytotoxicity against human SK-MEL-5 cells; in short: as §1
SK-MEL-28 = experiment: Cytotoxicity against human SK-MEL-28 cells; in short: as §1
Malme-3M [6] = experiment: Cytotoxicity against human MALME-3M cells
M14 = experiment: Cytotoxicity against human M14 cells
LOX IMVI = experiment: Cytotoxicity against human LOXIMVI cells
SF-295 [7] = experiment: Cytotoxicity against human SF295 cells; in short: as §1
SF-539 = experiment: Cytotoxicity against human SF539 cells; in short: as §1
SF-268 = experiment: Cytotoxicity against human SF268 cells; in short: as §1
HT-29 = experiment: Cytotoxicity against human HT-29 cells
KM12 = experiment: Cytotoxicity against human KM12 cells
HCT-15 = experiment: Cytotoxicity against human HCT15 cells
NCI-H522 [8] = experiment: Cytotoxicity against human NCI-H522 cells; in short: as §1
NCI-H460 = experiment: Cytotoxicity against human NCI-H460 cells; in short: as §1
[9] = Cytotoxicity against human EKVX cells
SR = experiment: Cytotoxicity against human SR cells; in short: as §1
HL-60(TB) = experiment: Cytotoxicity against human HL-60(TB) cells
In short: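 Run in the sixty human tumour cell line panel. The primary screen reports percent growth of treated cells, expressed as percentage growth inhibition. Compounds meeting the threshold inhibition criteria go on to the full-panel 5-dose assay, which gives three response parameters (GI50, TGI, LC50) in μM.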

MDA-MB-468 [10] = experiment: Cytotoxicity against human MDA-MB-468 cells assessed as growth inhibition at 10 uM; conditions: read-out: GI
In short: (§3)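 Single-dose screen on human tumour cell lines. Growth of treated cells is expressed as percent of untreated growth, plotted as a mean graph, and reported as percent growth inhibition.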

BT-549 [11] = experiment: Cytotoxicity against human BT549 cells assessed as growth inhibition at 10 uM; conditions: read-out: GI
Hs-578T = experiment: Cytotoxicity against human Hs578T cells assessed as growth inhibition at 10 uM; conditions: read-out: GI
PC-3 = experiment: Cytotoxicity against human PC3 cells assessed as growth inhibition at 10 uM; conditions: read-out: GI; in short: as §3
UO-31 [12] = experiment: Cytotoxicity against human UO31 cells assessed as growth inhibition at 10 uM; conditions: read-out: GI
In short: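 Single-dose screen in a sixty-cell human tumour line panel; percent growth of treated cells relative to untreated was read and reported as percentage growth inhibition, shown as a mean graph. Compounds meeting the threshold inhibition criteria went on to five-dose testing.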

RXF 393 = experiment: Cytotoxicity against human RXF393 cells assessed as growth inhibition at 10 uM; conditions: read-out: GI; in short: as §3
A498 [13] = experiment: Cytotoxicity against human A498 cells assessed as growth inhibition at 10 uM; conditions: read-out: GI
ACHN [14] = experiment: Cytotoxicity against human ACHN cells assessed as growth inhibition at 10 uM; conditions: read-out: GI
SK-OV-3 = experiment: Cytotoxicity against human SKOV3 cells assessed as growth inhibition at 10 uM; conditions: read-out: GI; in short: as §3
Malme-3M [15] = experiment: Cytotoxicity against human MALME-3M cells assessed as growth inhibition at 10 uM; conditions: read-out: GI
SF-295 [16] = experiment: Cytotoxicity against human SF295 cells assessed as growth inhibition at 10 uM; conditions: read-out: GI; in short: as §3
NCI-H522 [17] = experiment: Cytotoxicity against human NCI-H522 cells assessed as growth inhibition at 10 uM; conditions: read-out: GI; in short: as §3
[18] = read-out: LC50 (the source's name)

N#Cc1c(-c2ccccc2)nc(SCC2CO2)nc1N1CCOCC1 (stereo not drawn)
zone of inhibition at 1000 µg/mL (Candida albicans): 22 mm | zone of inhibition at 1000 µg/mL (Pseudomonas aeruginosa): 17 mm | GI50 (MDA-MB-468 [1]): 4.82 µM | TGI (MDA-MB-468 [1]): > 100 µM | CC50 (MDA-MB-468 [1]; [18]): > 100 µM | GI50 (T47D): 3.59 µM | TGI (T47D): 22.5 µM | CC50 (T47D; [18]): > 100 µM | GI50 (MDA-MB-435): 6.71 µM | TGI (MDA-MB-435): > 100 µM | CC50 (MDA-MB-435; [18]): > 100 µM | GI50 (BT-549 [2]): 3.22 µM | TGI (BT-549 [2]): > 100 µM | CC50 (BT-549 [2]; [18]): > 100 µM | GI50 (NCI/ADR-RES): 11.8 µM | TGI (NCI/ADR-RES): > 100 µM | CC50 (NCI/ADR-RES; [18]): > 100 µM | GI50 (UO-31 [3]): 7.57 µM | TGI (UO-31 [3]): > 100 µM | CC50 (UO-31 [3]; [18]): > 100 µM | GI50 (TK-10): 4.63 µM | TGI (TK-10): > 100 µM | CC50 (TK-10; [18]): > 100 µM | GI50 (CAKI-1): 0.635 µM | TGI (CAKI-1): 31.4 µM | CC50 (CAKI-1; [18]): > 100 µM | GI50 (ACHN [4]): 3.23 µM | TGI (ACHN [4]): > 100 µM | CC50 (ACHN [4]; [18]): > 100 µM | GI50 (A498 [5]): 1.06 µM | TGI (A498 [5]): 5.28 µM | CC50 (A498 [5]; [18]): > 100 µM | GI50 (OVCAR-5): 1.7 µM | TGI (OVCAR-5): > 100 µM | CC50 (OVCAR-5; [18]): > 100 µM | GI50 (UACC-62): 3.12 µM | TGI (UACC-62): 75.5 µM | CC50 (UACC-62; [18]): > 100 µM | GI50 (SK-MEL-5): 17 µM | TGI (SK-MEL-5): > 100 µM | CC50 (SK-MEL-5; [18]): > 100 µM | GI50 (SK-MEL-28): 5.45 µM | TGI (SK-MEL-28): 98.3 µM | CC50 (SK-MEL-28; [18]): > 100 µM | GI50 (Malme-3M [6]): 2.56 µM | TGI (Malme-3M [6]): > 100 µM | CC50 (Malme-3M [6]; [18]): > 100 µM | GI50 (M14): 11.9 µM | TGI (M14): > 100 µM | CC50 (M14; [18]): > 100 µM | GI50 (LOX IMVI): 6.48 µM | TGI (LOX IMVI): > 100 µM | CC50 (LOX IMVI; [18]): > 100 µM | GI50 (SF-295 [7]): 1.46 µM | TGI (SF-295 [7]): 20.4 µM | CC50 (SF-295 [7]; [18]): > 100 µM | GI50 (SF-539): 19.8 µM | TGI (SF-539): > 100 µM | CC50 (SF-539; [18]): > 100 µM | GI50 (SF-268): 13 µM | TGI (SF-268): > 100 µM | CC50 (SF-268; [18]): > 100 µM | GI50 (HT-29): 36.8 µM | TGI (HT-29): > 100 µM | CC50 (HT-29; [18]): > 100 µM | GI50 (KM12): 27.1 µM | TGI (KM12): > 100 µM | CC50 (KM12; [18]): > 100 µM | GI50 (HCT-15): 4.06 µM | TGI (HCT-15): > 100 µM | CC50 (HCT-15; [18]): > 100 µM | GI50 (NCI-H522 [8]): 72.5 µM | TGI (NCI-H522 [8]): > 100 µM | CC50 (NCI-H522 [8]; [18]): > 100 µM | GI50 (NCI-H460): 10.3 µM | TGI (NCI-H460): > 100 µM | CC50 (NCI-H460; [18]): > 100 µM | GI50 [9]: 3.65 µM | TGI [9]: > 100 µM | CC50 [9, 18]: > 100 µM | GI50 (SR): 33.3 µM | TGI (SR): > 100 µM | CC50 (SR; [18]): > 100 µM | GI50 (HL-60(TB)): 34.1 µM | TGI (HL-60(TB)): > 100 µM | CC50 (HL-60(TB); [18]): > 100 µM | inhibition of growth at 10 µM (MDA-MB-468 [10]): 44.1% | inhibition of growth at 10 µM (BT-549 [11]): 88.6% | inhibition of growth at 10 µM (Hs-578T): 50% | inhibition of growth at 10 µM (PC-3): 63.9% | inhibition of growth at 10 µM (UO-31 [12]): 70.5% | inhibition of growth at 10 µM (RXF 393): 68.5% | inhibition of growth at 10 µM (A498 [13]): 115% | inhibition of growth at 10 µM (ACHN [14]): 40.8% | inhibition of growth at 10 µM (SK-OV-3): 71.9% | inhibition of growth at 10 µM (Malme-3M [15]): 74.3% | inhibition of growth at 10 µM (SF-295 [16]): 90.9% | inhibition of growth at 10 µM (NCI-H522 [17]): 42.1%
